Here are results for two molecules from article PMC7227796 (ACS chemical neuroscience, 2020).

One assay concerns the target native KA receptors. Conditions: rat synaptosomes, [3H]KA; earlier work, ref [36],[38],[39]; cited from earlier work.
The target in assay [1] is GluN1/GluN2B NMDA receptor (Rattus norvegicus, UniProt P35439+Q00960). As to the kind of experiment: Two-electrode voltage-clamp recordings, Xenopus oocytes expressing GluN1/GluN2B. The assay is classed as cell-based. The procedure, abridged:
(§1)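 Xenopus oocytes were injected with rat GluN1-1a and GluN2A, 2B, 2C or 2D cRNA at a 1:2 ratio. Two-electrode voltage clamp was run 2–6 days later at room temperature and −40 mV. Bath was 90 NaCl, 1 KCl, 10 HEPES, 0.5 BaCl2, 0.01 EDTA (mM), pH 7.4. Currents were evoked by 1 μM glutamate plus 100 μM glycine, with test compound gravity-perfused. Hill fits gave IC50 per oocyte (5–6 oocytes). Ki was derived by Cheng-Prusoff using earlier glutamate EC50 values.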

For assay [2], the target named is GluN1/GluN2D NMDA receptor (Rattus norvegicus, UniProt P35439+Q62645). As to the kind of experiment: Two-electrode voltage-clamp recordings, Xenopus oocytes expressing GluN1/GluN2D. The assay is classed as cell-based. The procedure, abridged:
as §1
(In general: In two-electrode clamp one electrode senses voltage and the other passes current.)

For assay [3], the target named is GluN1/GluN2C NMDA receptor (Rattus norvegicus, UniProt P35439+Q00961). As to the kind of experiment: Two-electrode voltage-clamp recordings, Xenopus oocytes expressing GluN1/GluN2C. It is filed as cell-based. The procedure, abridged:
as §1

In assay [4] the target is GluN1/GluN2A NMDA receptor (Rattus norvegicus, UniProt P35439+Q00959). As to the kind of experiment: Two-electrode voltage-clamp recordings, Xenopus oocytes expressing GluN1/GluN2A. The assay is classed as cell-based. The procedure, abridged:
as §1

Sequence of GluN1/GluN2B NMDA receptor (Q00960 27-1482, other chains not shown): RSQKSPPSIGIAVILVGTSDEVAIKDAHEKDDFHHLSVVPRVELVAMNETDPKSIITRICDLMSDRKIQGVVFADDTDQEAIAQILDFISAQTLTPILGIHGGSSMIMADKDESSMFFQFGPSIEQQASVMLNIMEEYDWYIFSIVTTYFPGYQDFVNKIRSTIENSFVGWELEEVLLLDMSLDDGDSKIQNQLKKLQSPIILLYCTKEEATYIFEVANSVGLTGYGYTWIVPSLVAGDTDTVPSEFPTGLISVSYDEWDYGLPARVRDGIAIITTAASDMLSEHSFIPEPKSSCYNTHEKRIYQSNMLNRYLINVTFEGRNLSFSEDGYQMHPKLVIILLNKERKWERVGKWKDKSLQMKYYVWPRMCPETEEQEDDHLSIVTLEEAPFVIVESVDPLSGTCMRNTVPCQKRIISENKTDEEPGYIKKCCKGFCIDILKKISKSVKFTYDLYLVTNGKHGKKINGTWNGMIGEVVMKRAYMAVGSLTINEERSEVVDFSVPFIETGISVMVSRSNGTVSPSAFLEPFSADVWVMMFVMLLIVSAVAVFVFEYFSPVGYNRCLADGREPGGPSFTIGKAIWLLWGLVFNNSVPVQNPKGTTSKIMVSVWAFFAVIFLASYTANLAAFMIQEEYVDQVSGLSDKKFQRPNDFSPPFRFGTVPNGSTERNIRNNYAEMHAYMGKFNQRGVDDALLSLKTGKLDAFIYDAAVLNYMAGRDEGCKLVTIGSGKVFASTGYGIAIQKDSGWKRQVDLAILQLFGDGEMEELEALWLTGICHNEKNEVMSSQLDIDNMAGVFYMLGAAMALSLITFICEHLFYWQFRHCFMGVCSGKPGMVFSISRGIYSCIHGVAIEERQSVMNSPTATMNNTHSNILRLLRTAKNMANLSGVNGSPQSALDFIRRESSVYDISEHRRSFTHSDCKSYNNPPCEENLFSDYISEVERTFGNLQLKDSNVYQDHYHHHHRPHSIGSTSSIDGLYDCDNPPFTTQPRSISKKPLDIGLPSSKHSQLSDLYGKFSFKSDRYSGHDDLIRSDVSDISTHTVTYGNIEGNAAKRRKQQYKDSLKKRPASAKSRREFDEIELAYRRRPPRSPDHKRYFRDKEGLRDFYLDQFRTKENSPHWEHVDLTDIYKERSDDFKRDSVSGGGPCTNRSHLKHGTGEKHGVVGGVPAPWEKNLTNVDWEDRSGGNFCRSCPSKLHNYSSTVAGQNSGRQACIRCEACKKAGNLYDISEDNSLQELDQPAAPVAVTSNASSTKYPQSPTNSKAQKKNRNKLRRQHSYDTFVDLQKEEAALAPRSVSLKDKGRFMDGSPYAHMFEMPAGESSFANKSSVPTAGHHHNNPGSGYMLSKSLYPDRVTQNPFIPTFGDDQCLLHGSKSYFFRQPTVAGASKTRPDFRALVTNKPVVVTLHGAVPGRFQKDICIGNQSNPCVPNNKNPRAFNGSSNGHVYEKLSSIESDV
Sequence of GluN1/GluN2A NMDA receptor (Q00959 23-1464, other chains not shown): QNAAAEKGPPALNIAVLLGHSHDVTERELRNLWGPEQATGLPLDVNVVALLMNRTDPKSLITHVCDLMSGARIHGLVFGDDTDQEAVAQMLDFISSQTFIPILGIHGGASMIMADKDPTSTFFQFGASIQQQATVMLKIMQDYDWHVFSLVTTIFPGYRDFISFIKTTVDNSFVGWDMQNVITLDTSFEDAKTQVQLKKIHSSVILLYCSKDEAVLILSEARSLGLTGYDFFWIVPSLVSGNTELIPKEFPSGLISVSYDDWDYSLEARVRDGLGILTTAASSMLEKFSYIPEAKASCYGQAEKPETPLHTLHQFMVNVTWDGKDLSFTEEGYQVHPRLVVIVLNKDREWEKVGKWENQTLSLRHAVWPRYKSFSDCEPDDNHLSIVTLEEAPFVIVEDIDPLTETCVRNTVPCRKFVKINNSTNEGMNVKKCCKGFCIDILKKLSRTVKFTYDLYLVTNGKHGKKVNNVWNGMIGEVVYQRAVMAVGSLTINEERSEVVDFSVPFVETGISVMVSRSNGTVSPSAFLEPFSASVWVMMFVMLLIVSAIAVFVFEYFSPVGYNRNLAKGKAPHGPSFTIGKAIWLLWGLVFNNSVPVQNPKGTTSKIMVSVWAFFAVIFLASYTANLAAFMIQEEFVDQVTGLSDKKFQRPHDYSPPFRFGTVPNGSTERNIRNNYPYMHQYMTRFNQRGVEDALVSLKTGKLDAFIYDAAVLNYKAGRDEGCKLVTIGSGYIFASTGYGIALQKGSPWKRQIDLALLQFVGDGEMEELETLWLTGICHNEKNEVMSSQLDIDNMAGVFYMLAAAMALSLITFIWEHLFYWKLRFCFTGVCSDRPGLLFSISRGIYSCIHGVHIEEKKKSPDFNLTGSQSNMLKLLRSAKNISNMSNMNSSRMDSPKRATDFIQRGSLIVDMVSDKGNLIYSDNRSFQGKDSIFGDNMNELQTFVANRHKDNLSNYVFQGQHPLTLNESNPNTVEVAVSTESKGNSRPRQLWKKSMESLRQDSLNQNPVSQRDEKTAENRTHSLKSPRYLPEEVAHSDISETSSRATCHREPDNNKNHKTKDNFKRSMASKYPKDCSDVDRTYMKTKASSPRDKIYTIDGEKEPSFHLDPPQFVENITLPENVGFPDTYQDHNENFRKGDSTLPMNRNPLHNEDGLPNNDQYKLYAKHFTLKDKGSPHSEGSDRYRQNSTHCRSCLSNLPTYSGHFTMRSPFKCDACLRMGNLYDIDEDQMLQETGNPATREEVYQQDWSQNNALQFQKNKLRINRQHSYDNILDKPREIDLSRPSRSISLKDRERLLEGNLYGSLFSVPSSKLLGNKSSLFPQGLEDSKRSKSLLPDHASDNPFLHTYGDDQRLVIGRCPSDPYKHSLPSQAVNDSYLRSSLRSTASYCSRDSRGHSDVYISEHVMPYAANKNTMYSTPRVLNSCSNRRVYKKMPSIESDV
Sequence of GluN1/GluN2D NMDA receptor (Q62645 28-1323, other chains not shown): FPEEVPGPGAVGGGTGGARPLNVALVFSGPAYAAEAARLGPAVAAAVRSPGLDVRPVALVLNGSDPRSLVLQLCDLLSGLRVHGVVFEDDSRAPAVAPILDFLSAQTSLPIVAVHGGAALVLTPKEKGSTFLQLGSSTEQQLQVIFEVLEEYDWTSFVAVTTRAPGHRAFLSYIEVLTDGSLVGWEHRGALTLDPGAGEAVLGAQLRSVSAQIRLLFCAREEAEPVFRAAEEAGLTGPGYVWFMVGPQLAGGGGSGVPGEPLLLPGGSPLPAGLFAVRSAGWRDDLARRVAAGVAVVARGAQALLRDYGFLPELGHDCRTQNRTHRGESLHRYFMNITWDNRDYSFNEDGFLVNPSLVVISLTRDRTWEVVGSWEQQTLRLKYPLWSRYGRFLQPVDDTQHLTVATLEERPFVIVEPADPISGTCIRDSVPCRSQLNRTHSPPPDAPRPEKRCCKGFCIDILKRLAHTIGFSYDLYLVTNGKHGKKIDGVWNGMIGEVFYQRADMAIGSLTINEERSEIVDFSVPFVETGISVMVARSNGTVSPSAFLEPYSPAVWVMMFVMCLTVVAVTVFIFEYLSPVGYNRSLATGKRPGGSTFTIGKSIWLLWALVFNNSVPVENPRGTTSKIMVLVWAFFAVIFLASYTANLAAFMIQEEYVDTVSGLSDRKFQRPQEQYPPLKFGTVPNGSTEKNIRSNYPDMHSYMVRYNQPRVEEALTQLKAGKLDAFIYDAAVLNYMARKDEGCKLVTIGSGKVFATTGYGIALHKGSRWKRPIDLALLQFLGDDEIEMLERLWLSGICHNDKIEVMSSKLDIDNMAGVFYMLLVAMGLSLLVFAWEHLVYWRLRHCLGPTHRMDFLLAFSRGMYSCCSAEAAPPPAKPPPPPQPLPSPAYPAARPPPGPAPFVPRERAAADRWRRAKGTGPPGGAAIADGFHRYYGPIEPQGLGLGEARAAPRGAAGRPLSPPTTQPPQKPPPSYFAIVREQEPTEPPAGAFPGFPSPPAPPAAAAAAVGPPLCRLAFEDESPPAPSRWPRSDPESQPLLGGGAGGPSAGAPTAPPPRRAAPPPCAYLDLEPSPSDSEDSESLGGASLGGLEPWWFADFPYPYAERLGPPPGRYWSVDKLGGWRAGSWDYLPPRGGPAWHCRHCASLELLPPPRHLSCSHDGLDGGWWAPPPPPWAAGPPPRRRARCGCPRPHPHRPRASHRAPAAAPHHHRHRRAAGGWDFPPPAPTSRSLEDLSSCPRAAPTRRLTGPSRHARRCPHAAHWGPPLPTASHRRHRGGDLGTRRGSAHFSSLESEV

Broadly, the IC50 is the concentration at which inhibition is half-maximal. Read a high IC50 as lower potency. Consider `Cl.O=C(O)c1cccc([C@H]2CCN[C@@H]2C(=O)O)c1` [4a, (2S,3R)-3-(3-Carboxyphenyl)pyrrolidine-2-carboxylic acid hydrochloride], for which, at native KA receptors, the “KA (IC50), native iGluRs” value is 22 µM. For the same molecule, the IC50 in assay [1] was 34.5 ± 0.97 µM; in assay [2], more than 100 µM; in assay [3], 91.2 ± 2.6 µM; in assay [4] it was 11.8 ± 0.23 µM.

As for `Cl.O=C(O)c1cc([C@H]2CCN[C@@H]2C(=O)O)ccc1Br` [4f, (2S,3R)-3-(4-Bromo-3-carboxyphenyl)pyrrolidine-2-carboxylic acid hydrochloride], the “KA (IC50), native iGluRs” value at native KA receptors is more than 100 µM.
